Results from ChEMBL document CHEMBL3865824, “New (E)-1-alkyl-1H-benzo[d]imidazol-2-yl)methylene)indolin-2-ones: Synthesis, in vitro cytotoxicity evaluation and apoptosis inducing studies” (Eur J Med Chem, 2016).

What was measured:
[1] = Cytotoxicity against […] cells assessed as reduction in cell viability after 48 hrs by MTT assay; assay type: functional, cell-based; settings: 4T1, 48 h
Outline: (§1)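 Cells grown in DMEM or MEM with 10% FBS at 37 °C, 5% CO2. Seeded at 1×10^4 cells/well, incubated 48 h, then exposed to compound for 48 h with vehicle control. MTT (5 mg/mL stock) added for 4 h; formazan dissolved in DMSO, absorbance read at 570 nm. Preliminary screen at 50 µM. Compounds giving >50% inhibition were tested for dose-response curves; IC50 derived by linear regression of % inhibition versus concentration. Mean of three independent experiments in triplicate.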

[2] = Cytotoxicity against human MCF7 cells assessed as reduction in cell viability after 48 hrs by MTT assay; assay type: functional, cell-based; settings: MCF7, 48 h; outline: as §1
[3] = Cytotoxicity against human BT549 cells assessed as growth inhibition at 50 uM after 48 hrs by MTT assay relative to control; assay type: functional; settings: BT-549, 48 h, read-out: GI; outline: as §1
[4] = Cytotoxicity against […] cells assessed as growth inhibition at 50 uM after 48 hrs by MTT assay relative to control; assay type: functional; settings: Mus musculus, 4T1, 48 h; read-out: GI; outline: as §1
[5] = Cytotoxicity against HGC cells assessed as reduction in cell viability after 48 hrs by MTT assay; assay type: functional, cell-based; settings: Homo sapiens; outline: as §1
[6] = Cytotoxicity against human A549 cells assessed as reduction in cell viability after 48 hrs by MTT assay; assay type: functional, cell-based; settings: A549, 48 h; outline: as §1
[7] = Cytotoxicity against human MDA-MB-231 cells assessed as growth inhibition at 50 uM after 48 hrs by MTT assay relative to control; assay type: functional; settings: MDA-MB-231, 48 h, read-out: GI; outline: as §1
[8] = Cytotoxicity against HGC cells assessed as growth inhibition at 50 uM after 48 hrs by MTT assay relative to control; assay type: functional; settings: Homo sapiens, read-out: GI; outline: as §1
[9] = Cytotoxicity against human A549 cells assessed as growth inhibition at 50 uM after 48 hrs by MTT assay relative to control; assay type: functional; settings: A549, 48 h, read-out: GI; outline: as §1
[10] = Cytotoxicity against human BT549 cells assessed as reduction in cell viability after 48 hrs by MTT assay; assay type: functional, cell-based; settings: BT-549, 48 h; outline: as §1
[11] = Cytotoxicity against human DU145 cells assessed as growth inhibition at 50 uM after 48 hrs by MTT assay relative to control; assay type: functional; settings: DU-145, 48 h, read-out: GI; outline: as §1
[12] = Cytotoxicity against human DU145 cells assessed as reduction in cell viability after 48 hrs by MTT assay; assay type: functional, cell-based; settings: DU-145, 48 h; outline: as §1
[13] = Cytotoxicity against human MDA-MB-231 cells assessed as reduction in cell viability after 48 hrs by MTT assay; assay type: functional, cell-based; settings: MDA-MB-231, 48 h; outline: as §1
[14] = Cytotoxicity against human MCF7 cells assessed as growth inhibition at 50 uM after 48 hrs by MTT assay relative to control; assay type: functional; settings: MCF7, 48 h, read-out: GI; outline: as §1
[15] = Cytotoxicity against human PC3 cells assessed as reduction in cell viability after 48 hrs by MTT assay; assay type: functional, cell-based; settings: PC-3, 48 h; outline: as §1
[16] = Cytotoxicity against human PC3 cells assessed as growth inhibition at 50 uM after 48 hrs by MTT assay relative to control; assay type: functional; settings: PC-3, 48 h, read-out: GI; outline: as §1
[17] = Selectivity ratio of IC50 for human MCF10A cells to IC50 for human MDA-MB-231 cells; assay type: ADME, cell-based, MCF-10A; settings: MCF10A cells versus MDA-MB-231 cells, read-out: Ratio IC50
[18] = Cytotoxicity against human MCF10A cells assessed as reduction in cell viability after 48 hrs by MTT assay; assay type: toxicity, cell-based, MCF-10A; outline: as §1
[19] = Selectivity ratio of IC50 for human MCF10A cells to IC50 for […] cells; assay type: ADME, cell-based, MCF-10A; settings: MCF10A cells versus 4TI cells, read-out: Ratio IC50

SMILES | IC50 [1] [µM] | IC50 [2] [µM] | inhibition of growth at 50 µM [3] [%] | inhibition of growth at 50 µM [4] [%] | IC50 [5] [µM] | IC50 [6] [µM] | inhibition of growth at 50 µM [7] [%] | inhibition of growth at 50 µM [8] [%] | inhibition of growth at 50 µM [9] [%] | IC50 [10] [µM] | inhibition of growth at 50 µM [11] [%] | IC50 [12] [µM] | IC50 [13] [µM] | inhibition of growth at 50 µM [14] [%] | IC50 [15] [µM] | inhibition of growth at 50 µM [16] [%] | selectivity ratio [17] | IC50 at 48 h [18] [µM] | selectivity ratio [19]
CCn1c(/C=C2/C(=O)Nc3ccc(C)cc32)nc2ccccc21 | 39.4 | > 50 | < 50 | > 50 | > 50 | > 50 | > 50 | < 50 | < 50 | > 50 | > 50 | 39.3 | 40.6 | < 50 | 38.6 | > 50 |  |  | 
Cc1ccc2c(c1)/C(=C\c1nc3ccccc3n1C(C)C)C(=O)N2 | 9.36 | 16.3 | > 50 | > 50 | 14.6 | 23 | > 50 | > 50 | > 50 | 23.7 | > 50 | 13.3 | 7.23 | > 50 | 14 | > 50 | 14 | 99.7 | 10.6
Cn1c(/C=C2/C(=O)Nc3ccc([N+](=O)[O-])cc32)nc2ccccc21 | > 50 |  |  | < 50 |  | > 50 |  |  | < 50 |  | < 50 | > 50 |  |  | > 50 | < 50 |  |  | 
CCn1c(/C=C2/C(=O)Nc3ccc(Cl)cc32)nc2ccccc21 | > 50 | > 50 | < 50 | < 50 | > 50 | > 50 | > 50 | < 50 | < 50 | > 50 | < 50 | > 50 | 37.5 | < 50 | > 50 | < 50 |  |  | 
Cn1c(/C=C2/C(=O)Nc3ccccc32)nc2ccccc21 | > 50 | > 50 | < 50 | < 50 | > 50 | > 50 | < 50 | < 50 | < 50 | > 50 | > 50 | 43.2 | > 50 | < 50 | > 50 | < 50 |  |  | 
CCn1c(/C=C2/C(=O)Nc3ccccc32)nc2ccccc21 | > 50 |  | < 50 | < 50 | > 50 | > 50 | < 50 | < 50 | < 50 | > 50 | < 50 | > 50 | > 50 |  | 38 | > 50 |  |  | 
CC(C)n1c(/C=C2/C(=O)Nc3ccccc32)nc2ccccc21 | 40.4 | 39.5 | > 50 | > 50 | 33.5 | 35.3 | > 50 | > 50 | > 50 | 38.9 | > 50 | 38.1 | 30.4 | > 50 | 37.6 | > 50 |  |  | 
CCn1c(/C=C2/C(=O)Nc3ccc(F)cc32)nc2ccccc21 | > 50 | > 50 | < 50 | < 50 | > 50 | > 50 | < 50 | < 50 | < 50 | > 50 | > 50 | 40.6 | > 50 | < 50 | > 50 | < 50 |  |  | 
CCn1c(/C=C2/C(=O)Nc3ccc(Br)cc32)nc2ccccc21 | 40.7 |  |  | > 50 | > 50 | > 50 |  | < 50 | < 50 |  | > 50 | 45.8 |  |  | 42.6 | > 50 |  |  | 
Cn1c(/C=C2/C(=O)Nc3ccc(F)cc32)nc2ccccc21 | 29.6 | 31.6 | > 50 | > 50 | 37.8 | 34.6 | > 50 | > 50 | > 50 | 26.9 | > 50 | 32.3 | 21.7 | > 50 | 34.2 | > 50 |  |  | 
Cc1ccc2c(c1)/C(=C\c1nc3ccccc3n1C)C(=O)N2 | > 50 |  | < 50 | < 50 | > 50 | > 50 |  | < 50 | < 50 | > 50 | < 50 | > 50 |  |  | > 50 | < 50 |  |  | 
CCn1c(/C=C2/C(=O)Nc3ccc([N+](=O)[O-])cc32)nc2ccccc21 | > 50 | > 50 | < 50 | < 50 | > 50 | > 50 |  | < 50 | < 50 | > 50 | < 50 | > 50 |  | < 50 | 40.1 | > 50 |  |  | 
Cn1c(/C=C2/C(=O)Nc3ccc(Br)cc32)nc2ccccc21 | > 50 | > 50 | < 50 | < 50 | > 50 | 41.2 | < 50 | < 50 | > 50 | > 50 | > 50 | 39.6 | > 50 | < 50 | > 50 | < 50 |  |  | 
CC(C)n1c(/C=C2/C(=O)Nc3ccc(F)cc32)nc2ccccc21 | 25.8 | 29 | > 50 | > 50 | 28 | 28.4 | > 50 | > 50 | > 50 | 26.7 | > 50 | 24.5 | 22.7 | > 50 | 20.8 | > 50 |  | > 100 | 
Cn1c(/C=C2/C(=O)Nc3ccc(Cl)cc32)nc2ccccc21 | 43.6 | > 50 | > 50 | > 50 | 43.6 | 39.7 | > 50 | > 50 | > 50 | 39.1 | > 50 | 38.9 | 37.6 | < 50 | > 50 | < 50 |  |  | 
